# Source: ChEMBL document CHEMBL1275484, “Rifampin and rifaximin resistance in clinical isolates of Clostridium difficile” (Antimicrob Agents Chemother, 2008)
# Legend:
# Assay type in all cases: functional
# Clostridioides difficile [1] = experiment: Antimicrobial activity against Clostridium difficile isolate 42 by Etest
# Method in brief: (§1)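 Rifampin Etest strips were run on brucella blood agar following the manufacturer's instructions to give an MIC. Clinical isolates were typed by HindIII REA.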
# Clostridioides difficile [2] = experiment: Antimicrobial activity against Clostridium difficile isolate 34 by agar dilution method
# Method in brief: (§2)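 MIC by CLSI reference agar dilution for anaerobes, with endpoints read per M11-A7 and C. difficile […] as control. Rifaximin was dissolved in methanol, diluted in 0.1 M phosphate buffer pH 7.4 plus 0.45% SDS, and tested at 0.0009–256 μg/ml. Rifampin was dissolved in methanol, diluted in water, and tested at 0.00001–256 μg/ml.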
# Clostridioides difficile [3] = experiment: Antimicrobial activity against Clostridium difficile isolate 63 by Etest
# Method in brief: (§3)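 Rifampin MIC by Etest on brucella blood agar, run per the strip manufacturer's instructions, against clinical isolates typed by HindIII REA.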
# Clostridioides difficile [4] = experiment: Antimicrobial activity against Clostridium difficile isolate 40 by Etest; method in brief: as §1
# Clostridioides difficile [5] = experiment: Antimicrobial activity against Clostridium difficile isolate 52 by Etest; method in brief: as §1
# Clostridioides difficile [6] = experiment: Antimicrobial activity against rifaximin-resistant Clostridium difficile isolate 67 expressing RpoB H502N and R505K mutants by agar dilution method
# Method in brief: (§4)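 MICs were found by the CLSI reference agar dilution method for anaerobes, with endpoints read per M11-A7 and C. difficile […] as control. Rifaximin was dissolved in methanol, diluted in 0.1 M phosphate buffer pH 7.4 with 0.45% SDS, and tested at 0.0009–256 μg/ml. Rifampin was dissolved in methanol, diluted in water, and tested at 0.00001–256 μg/ml.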
# Clostridioides difficile [7] = experiment: Antimicrobial activity against Clostridium difficile isolate 33 by Etest
# Method in brief: (§5)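 Rifampin MIC by Etest strip on brucella blood agar, run per the strip maker's instructions. Isolates were HindIII REA-typed clinical C. difficile.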
# Clostridioides difficile [8] = experiment: Antimicrobial activity against Clostridium difficile isolate 11 by Etest; method in brief: as §5
# Clostridioides difficile [9] = experiment: Antimicrobial activity against Clostridium difficile isolate 5 by agar dilution method
# Method in brief: (§6)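 CLSI reference agar dilution method for anaerobes, with endpoints read per guideline M11-A7. Rifaximin was dissolved in methanol, diluted in 0.1 M phosphate buffer (pH 7.4) with 0.45% SDS, and tested at 0.0009–256 μg/ml. Rifampin was dissolved in methanol, diluted in water, and tested at 0.00001–256 μg/ml. C. difficile ATCC […] served as control. Isolates were typed by HindIII REA.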
# Clostridioides difficile [10] = experiment: Antimicrobial activity against Clostridium difficile isolate 14 by agar dilution method; method in brief: as §2
# Clostridioides difficile [11] = experiment: Antimicrobial activity against Clostridium difficile isolate 74 by agar dilution method
# Method in brief: (§7)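 CLSI reference agar dilution for anaerobes, with endpoints read per guideline M11-A7. Rifaximin was dissolved in methanol, diluted in 0.1 M phosphate buffer pH 7.4 with 0.45% SDS, and tested at 0.0009–256 μg/ml. Rifampin was dissolved in methanol, diluted in water, and tested at 0.00001–256 μg/ml. Control strain: C. difficile ATCC […]. Isolates were typed by HindIII REA.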
# Clostridioides difficile [12] = experiment: Antimicrobial activity against Clostridium difficile isolate 15 by Etest; method in brief: as §5
# Clostridioides difficile [13] = experiment: Antimicrobial activity against Clostridium difficile isolate 23 by agar dilution method; method in brief: as §2
# Clostridioides difficile [14] = experiment: Antimicrobial activity against Clostridium difficile isolate 59 by Etest; method in brief: as §1
# Clostridioides difficile [15] = experiment: Antimicrobial activity against Clostridium difficile isolate 79 by Etest; method in brief: as §3
# Clostridioides difficile [16] = experiment: Antimicrobial activity against Clostridium difficile isolate 71 by agar dilution method; method in brief: as §7
# Clostridioides difficile [17] = experiment: Antimicrobial activity against Clostridium difficile isolate 80 by agar dilution method; method in brief: as §7
# Clostridioides difficile [18] = experiment: Antimicrobial activity against Clostridium difficile isolate 60 by Etest; method in brief: as §1
# Clostridioides difficile [19] = experiment: Antimicrobial activity against rifaximin-resistant Clostridium difficile isolate 12 expressing RpoB H502N and R505K mutants by agar dilution method; method in brief: as §4
# Clostridioides difficile [20] = experiment: Antimicrobial activity against Clostridium difficile isolate 10 by Etest; method in brief: as §5
# Clostridioides difficile [21] = experiment: Antimicrobial activity against rifaximin-resistant Clostridium difficile isolate 24 expressing RpoB H502N and R505K mutants by agar dilution method; method in brief: as §4
# Clostridioides difficile [22] = experiment: Antimicrobial activity against Clostridium difficile isolate 47 by Etest; method in brief: as §1
# Clostridioides difficile [23] = experiment: Antimicrobial activity against Clostridium difficile isolate 32 by agar dilution method; method in brief: as §2
# Clostridioides difficile [24] = experiment: Antimicrobial activity against rifaximin-resistant Clostridium difficile isolate 21 expressing RpoB H502N and R505K mutants by agar dilution method; method in brief: as §4
# Clostridioides difficile [25] = experiment: Antimicrobial activity against Clostridium difficile isolate 46 by agar dilution method; method in brief: as §6
# Clostridioides difficile [26] = experiment: Antimicrobial activity against Clostridium difficile isolate 38 by Etest; method in brief: as §5
# Clostridioides difficile [27] = experiment: Antimicrobial activity against rifaximin-resistant Clostridium difficile isolate 4 expressing RpoB S488T and R505K mutants by Etest
# Method in brief: (§8)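 Rifampin Etest on clinical C. difficile isolates typed by HindIII REA, run per the strip manufacturer's instructions on brucella blood agar, with the MIC read from the strip.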
# Clostridioides difficile [28] = experiment: Antimicrobial activity against Clostridium difficile isolate 15 by agar dilution method; method in brief: as §2
# Clostridioides difficile [29] = experiment: Antimicrobial activity against Clostridium difficile isolate 55 by agar dilution method; method in brief: as §6
# Clostridioides difficile [30] = experiment: Antimicrobial activity against rifaximin-resistant Clostridium difficile isolate 4 expressing RpoB S488T and R505K mutants by agar dilution method; method in brief: as §4
# Clostridioides difficile [31] = experiment: Antimicrobial activity against Clostridium difficile isolate 44 by agar dilution method; method in brief: as §6
# Clostridioides difficile [32] = experiment: Antimicrobial activity against Clostridium difficile isolate 54 by Etest; method in brief: as §1
# Clostridioides difficile [33] = experiment: Antimicrobial activity against Clostridium difficile isolate 35 by agar dilution method; method in brief: as §2
# Clostridioides difficile [34] = experiment: Antimicrobial activity against Clostridium difficile isolate 54 by agar dilution method; method in brief: as §6
# Clostridioides difficile [35] = experiment: Antimicrobial activity against Clostridium difficile isolate 73 by Etest; method in brief: as §3
# Clostridioides difficile [36] = experiment: Antimicrobial activity against Clostridium difficile isolate 38 by agar dilution method; method in brief: as §6
# Clostridioides difficile [37] = experiment: Antimicrobial activity against Clostridium difficile isolate 5 by Etest; method in brief: as §1
# Clostridioides difficile [38] = experiment: Antimicrobial activity against Clostridium difficile isolate 51 by agar dilution method; method in brief: as §6
# Clostridioides difficile [39] = experiment: Antimicrobial activity against Clostridium difficile isolate 30 by agar dilution method; method in brief: as §2
# Clostridioides difficile [40] = experiment: Antimicrobial activity against Clostridium difficile isolate 16 by Etest; method in brief: as §5
# Clostridioides difficile [41] = experiment: Antimicrobial activity against Clostridium difficile isolate 27 by agar dilution method; method in brief: as §2
# Clostridioides difficile [42] = experiment: Antimicrobial activity against Clostridium difficile isolate 48 by agar dilution method; method in brief: as §6
# Clostridioides difficile [43] = experiment: Antimicrobial activity against rifaximin-resistant Clostridium difficile isolate 68 expressing RpoB H502Y mutant by agar dilution method; method in brief: as §4
# Clostridioides difficile [44] = experiment: Antimicrobial activity against Clostridium difficile isolate 27 by Etest; method in brief: as §5
# Clostridioides difficile [45] = experiment: Antimicrobial activity against Clostridium difficile isolate 25 by Etest; method in brief: as §5
# Clostridioides difficile [46] = experiment: Antimicrobial activity against Clostridium difficile isolate 48 by Etest; method in brief: as §1
# Clostridioides difficile [47] = experiment: Antimicrobial activity against Clostridium difficile isolate 79 by agar dilution method; method in brief: as §7
# Clostridioides difficile [48] = experiment: Antimicrobial activity against Clostridium difficile isolate 74 by Etest; method in brief: as §3
# Clostridioides difficile [49] = experiment: Antimicrobial activity against rifaximin-resistant Clostridium difficile isolate 22 expressing RpoB H502N and R505K mutants by Etest; method in brief: as §8
# Clostridioides difficile [50] = experiment: Antimicrobial activity against Clostridium difficile isolate 58 by agar dilution method; method in brief: as §6
smiles,measurement,setting,value
CO[C@H]1/C=C/O[C@@]2(C)Oc3c(C)c(O)c4c(O)c(c(/C=N/N5CCN(C)CC5)c(O)c4c3C2=O)NC(=O)/C(C)=C\C=C\[C@H](C)[C@H](O)[C@@H](C)[C@@H](O)[C@@H](C)[C@H](OC(C)=O)[C@@H]1C [RIFAMPIN],MIC,Clostridioides difficile [1],< 2 ng/mL
same,MIC,Clostridioides difficile [2],0.9 ng/mL
same,MIC,Clostridioides difficile [3],< 2 ng/mL
same,MIC,Clostridioides difficile [4],< 2 ng/mL
same,MIC,Clostridioides difficile [5],< 2 ng/mL
same,MIC,Clostridioides difficile [6],> 256 µg/mL
same,MIC,Clostridioides difficile [7],< 2 ng/mL
same,MIC,Clostridioides difficile [8],< 2 ng/mL
same,MIC,Clostridioides difficile [9],0.06 ng/mL
same,MIC,Clostridioides difficile [10],0.9 ng/mL
same,MIC,Clostridioides difficile [11],0.06 ng/mL
same,MIC,Clostridioides difficile [12],< 2 ng/mL
same,MIC,Clostridioides difficile [13],0.9 ng/mL
same,MIC,Clostridioides difficile [14],< 2 ng/mL
same,MIC,Clostridioides difficile [15],< 2 ng/mL
same,MIC,Clostridioides difficile [16],0.06 ng/mL
same,MIC,Clostridioides difficile [17],0.06 ng/mL
same,MIC,Clostridioides difficile [18],< 2 ng/mL
same,MIC,Clostridioides difficile [19],> 256 µg/mL
same,MIC,Clostridioides difficile [20],0.016 µg/mL
same,MIC,Clostridioides difficile [21],> 256 µg/mL
same,MIC,Clostridioides difficile [22],< 2 ng/mL
same,MIC,Clostridioides difficile [23],0.9 ng/mL
same,MIC,Clostridioides difficile [24],> 256 µg/mL
same,MIC,Clostridioides difficile [25],0.9 ng/mL
same,MIC,Clostridioides difficile [26],< 2 ng/mL
same,MIC,Clostridioides difficile [27],> 32 µg/mL
same,MIC,Clostridioides difficile [28],0.9 ng/mL
same,MIC,Clostridioides difficile [29],0.9 ng/mL
same,MIC,Clostridioides difficile [30],> 256 µg/mL
same,MIC,Clostridioides difficile [31],0.9 ng/mL
same,MIC,Clostridioides difficile [32],< 2 ng/mL
same,MIC,Clostridioides difficile [33],0.9 ng/mL
same,MIC,Clostridioides difficile [34],0.9 ng/mL
same,MIC,Clostridioides difficile [35],< 2 ng/mL
same,MIC,Clostridioides difficile [36],0.4 ng/mL
same,MIC,Clostridioides difficile [37],< 2 ng/mL
same,MIC,Clostridioides difficile [38],0.9 ng/mL
same,MIC,Clostridioides difficile [39],0.9 ng/mL
same,MIC,Clostridioides difficile [40],< 2 ng/mL
same,MIC,Clostridioides difficile [41],0.4 ng/mL
same,MIC,Clostridioides difficile [42],0.9 ng/mL
same,MIC,Clostridioides difficile [43],> 256 µg/mL
same,MIC,Clostridioides difficile [44],< 2 ng/mL
same,MIC,Clostridioides difficile [45],< 2 ng/mL
same,MIC,Clostridioides difficile [46],< 2 ng/mL
same,MIC,Clostridioides difficile [47],0.06 ng/mL
same,MIC,Clostridioides difficile [48],< 2 ng/mL
same,MIC,Clostridioides difficile [49],> 32 µg/mL
same,MIC,Clostridioides difficile [50],0.9 ng/mL
